In ChEMBL document CHEMBL1145780, “Evaluation of the first cytostatically active 1-aza-9-oxafluorenes as novel selective CDK1 inhibitors with P-glycoprotein modulating properties” (J Med Chem, 2003):

Key:
IGROV-1 = test: Inhibition of ovarian cancer IGROVI cell proliferation; type: functional; details: Homo sapiens
In short: (§1)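 NCI in vitro antitumour screen across 60 human tumour cell lines, run as a sulforhodamine B protein cytotoxicity assay. Values are log GI50, mean of two determinations. The panel mean-graph midpoint (MG_MID) summarises all 60 lines, and the ovarian IGROV1 line is reported individually.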

[1] = biological target: T1, ATP-dependent translocase ABCB1 (Homo sapiens, UniProt P08183); test: Inhibition of P-glycoprotein, MDR-1, expressed in mouse T-cell lymphoma cell line at 70 uM; type: functional, cell-based
T1 sequence (P08183 whole entry): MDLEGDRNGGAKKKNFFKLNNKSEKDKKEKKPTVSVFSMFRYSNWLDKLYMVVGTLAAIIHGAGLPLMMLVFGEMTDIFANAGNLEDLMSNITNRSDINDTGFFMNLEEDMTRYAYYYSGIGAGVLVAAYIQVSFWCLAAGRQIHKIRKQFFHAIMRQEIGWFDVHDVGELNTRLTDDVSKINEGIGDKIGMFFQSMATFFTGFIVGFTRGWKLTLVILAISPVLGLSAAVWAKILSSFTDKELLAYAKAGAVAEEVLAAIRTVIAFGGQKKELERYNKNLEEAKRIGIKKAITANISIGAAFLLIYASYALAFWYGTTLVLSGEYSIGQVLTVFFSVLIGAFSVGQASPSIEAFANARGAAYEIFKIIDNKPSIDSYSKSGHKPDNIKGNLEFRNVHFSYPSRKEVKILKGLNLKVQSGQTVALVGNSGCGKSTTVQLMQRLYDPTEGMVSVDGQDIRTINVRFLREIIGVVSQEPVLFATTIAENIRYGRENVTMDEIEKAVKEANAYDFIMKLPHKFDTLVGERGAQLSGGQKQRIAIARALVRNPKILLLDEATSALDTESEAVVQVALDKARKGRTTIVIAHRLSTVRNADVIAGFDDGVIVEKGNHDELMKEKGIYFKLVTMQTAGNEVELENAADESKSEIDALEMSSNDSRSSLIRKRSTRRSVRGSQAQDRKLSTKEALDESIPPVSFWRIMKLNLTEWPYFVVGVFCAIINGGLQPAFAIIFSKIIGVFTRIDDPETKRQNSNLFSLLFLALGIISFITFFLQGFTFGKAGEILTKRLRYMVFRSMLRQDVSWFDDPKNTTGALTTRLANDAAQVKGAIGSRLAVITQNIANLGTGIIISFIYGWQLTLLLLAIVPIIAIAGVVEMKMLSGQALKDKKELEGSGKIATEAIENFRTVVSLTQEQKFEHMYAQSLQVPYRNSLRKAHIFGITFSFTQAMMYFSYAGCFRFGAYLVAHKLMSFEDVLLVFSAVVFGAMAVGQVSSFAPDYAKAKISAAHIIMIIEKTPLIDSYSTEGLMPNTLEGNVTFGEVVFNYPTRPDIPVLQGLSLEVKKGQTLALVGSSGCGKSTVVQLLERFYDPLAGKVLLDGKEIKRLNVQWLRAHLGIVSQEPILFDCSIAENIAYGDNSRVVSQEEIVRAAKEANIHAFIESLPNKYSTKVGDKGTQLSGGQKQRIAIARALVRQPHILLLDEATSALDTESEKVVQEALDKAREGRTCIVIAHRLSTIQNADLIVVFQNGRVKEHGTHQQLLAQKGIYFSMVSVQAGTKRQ
In short: (§2)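 Rhodamine 123 uptake in L5178Y mouse T-cell lymphoma parental cells and the L5178YvMDR subline transfected with human MDR-1, at 2 × 10⁶ cells/mL in serum-free McCoy's 5A. Cells were preincubated with compound at room temperature, then given 5.2 μM rhodamine 123 (final) for 20 min at 37 °C and washed twice in PBS. Fluorescence of 1 × 10⁴ cells was read by flow cytometry. R = (MDR treated/untreated)/(parental treated/untreated), mean of two determinations.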

[2] = biological target: T1, ATP-dependent translocase ABCB1; test: Inhibition of membrane efflux pump P-glycoprotein at 7 uM; type: functional; in short: as §2
[3] = biological target: Cyclin-dependent kinase 1/cyclin B (Homo sapiens, UniProt O95067+P06493+P14635+Q8WWL7); test: Inhibition of Cyclin-dependent kinase 1-cyclin B from M phase starfish (Marthasterias glacialis) oocytes; type: cell-based, Asteroidea, Oocyte
Sequence of Cyclin-dependent kinase 1/cyclin B (Homo sapiens, UniProt O95067+P06493+P14635+Q8WWL7) (P06493 whole entry): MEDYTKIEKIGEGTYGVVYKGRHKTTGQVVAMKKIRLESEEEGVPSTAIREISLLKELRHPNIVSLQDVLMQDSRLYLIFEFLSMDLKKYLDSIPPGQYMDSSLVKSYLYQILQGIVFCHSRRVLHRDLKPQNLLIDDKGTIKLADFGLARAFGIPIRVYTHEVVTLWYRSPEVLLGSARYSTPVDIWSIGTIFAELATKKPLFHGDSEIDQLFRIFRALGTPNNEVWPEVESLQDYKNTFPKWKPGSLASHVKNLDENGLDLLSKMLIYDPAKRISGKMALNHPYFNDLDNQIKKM
Sequence of Cyclin-dependent kinase 1/cyclin B (Homo sapiens, UniProt O95067+P06493+P14635+Q8WWL7) (P14635 whole entry): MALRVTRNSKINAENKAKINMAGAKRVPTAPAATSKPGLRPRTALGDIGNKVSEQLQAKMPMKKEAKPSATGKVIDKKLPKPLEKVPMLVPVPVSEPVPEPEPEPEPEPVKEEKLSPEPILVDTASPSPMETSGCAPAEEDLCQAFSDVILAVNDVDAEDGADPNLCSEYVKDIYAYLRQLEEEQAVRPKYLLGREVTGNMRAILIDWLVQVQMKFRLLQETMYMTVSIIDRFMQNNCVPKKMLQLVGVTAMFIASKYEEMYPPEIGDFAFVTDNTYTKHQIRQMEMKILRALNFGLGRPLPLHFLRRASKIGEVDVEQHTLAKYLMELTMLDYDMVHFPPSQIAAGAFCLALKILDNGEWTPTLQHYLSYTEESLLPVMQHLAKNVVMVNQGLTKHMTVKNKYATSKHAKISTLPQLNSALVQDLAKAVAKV
Sequence of Cyclin-dependent kinase 1/cyclin B (Homo sapiens, UniProt O95067+P06493+P14635+Q8WWL7) (Q8WWL7 whole entry): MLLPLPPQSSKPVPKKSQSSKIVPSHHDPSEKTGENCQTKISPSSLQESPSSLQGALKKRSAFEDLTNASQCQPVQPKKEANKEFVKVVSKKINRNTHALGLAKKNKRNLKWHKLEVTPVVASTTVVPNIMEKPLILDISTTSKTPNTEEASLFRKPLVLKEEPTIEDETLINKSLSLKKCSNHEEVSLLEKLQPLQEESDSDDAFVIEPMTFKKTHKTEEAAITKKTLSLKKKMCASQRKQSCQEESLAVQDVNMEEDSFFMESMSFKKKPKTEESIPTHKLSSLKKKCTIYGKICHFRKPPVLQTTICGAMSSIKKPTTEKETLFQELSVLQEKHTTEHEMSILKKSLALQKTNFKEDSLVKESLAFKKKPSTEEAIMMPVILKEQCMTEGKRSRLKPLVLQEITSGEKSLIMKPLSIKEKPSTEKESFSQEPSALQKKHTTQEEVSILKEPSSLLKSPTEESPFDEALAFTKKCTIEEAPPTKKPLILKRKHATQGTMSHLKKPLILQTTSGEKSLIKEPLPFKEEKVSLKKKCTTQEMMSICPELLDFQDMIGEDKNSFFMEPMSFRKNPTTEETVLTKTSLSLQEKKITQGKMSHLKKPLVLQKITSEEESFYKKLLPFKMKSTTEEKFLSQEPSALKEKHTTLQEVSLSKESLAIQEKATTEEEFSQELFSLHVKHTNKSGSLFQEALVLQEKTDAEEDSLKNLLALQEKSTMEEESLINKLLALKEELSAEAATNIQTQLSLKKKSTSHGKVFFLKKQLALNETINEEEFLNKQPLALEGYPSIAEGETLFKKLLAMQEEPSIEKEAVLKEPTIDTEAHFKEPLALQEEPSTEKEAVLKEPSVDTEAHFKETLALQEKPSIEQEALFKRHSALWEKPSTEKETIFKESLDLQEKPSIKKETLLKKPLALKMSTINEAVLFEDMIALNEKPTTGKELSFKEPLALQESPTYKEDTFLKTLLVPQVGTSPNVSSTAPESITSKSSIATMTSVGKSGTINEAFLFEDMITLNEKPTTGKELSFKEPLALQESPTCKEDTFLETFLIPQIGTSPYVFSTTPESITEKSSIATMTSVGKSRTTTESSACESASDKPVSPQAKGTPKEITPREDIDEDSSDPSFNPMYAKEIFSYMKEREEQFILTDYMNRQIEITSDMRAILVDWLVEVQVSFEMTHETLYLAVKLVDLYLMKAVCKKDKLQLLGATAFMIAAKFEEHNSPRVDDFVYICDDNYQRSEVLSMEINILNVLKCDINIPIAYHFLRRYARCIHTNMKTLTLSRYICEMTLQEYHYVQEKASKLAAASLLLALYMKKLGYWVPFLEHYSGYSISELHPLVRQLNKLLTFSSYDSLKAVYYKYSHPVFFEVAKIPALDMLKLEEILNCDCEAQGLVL
Sequence of Cyclin-dependent kinase 1/cyclin B (Homo sapiens, UniProt O95067+P06493+P14635+Q8WWL7) (O95067 whole entry): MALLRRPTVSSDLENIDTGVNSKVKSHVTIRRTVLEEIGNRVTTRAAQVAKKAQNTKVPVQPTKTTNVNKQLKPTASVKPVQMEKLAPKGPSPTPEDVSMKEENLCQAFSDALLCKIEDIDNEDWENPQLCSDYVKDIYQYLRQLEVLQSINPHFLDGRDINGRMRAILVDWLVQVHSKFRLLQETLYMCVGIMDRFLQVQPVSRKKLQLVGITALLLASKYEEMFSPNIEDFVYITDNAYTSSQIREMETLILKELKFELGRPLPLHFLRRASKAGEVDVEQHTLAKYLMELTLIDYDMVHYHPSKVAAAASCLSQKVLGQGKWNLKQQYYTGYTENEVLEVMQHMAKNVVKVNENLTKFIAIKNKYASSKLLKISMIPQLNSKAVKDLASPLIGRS

Tumor Cell line = test: Cytostatic activity in performed screen of NCI 60 cell lines, mean graph midpoint; type: functional; details: Homo sapiens; in short: as §1
[4] = biological target: Cyclin-dependent kinase 5/CDK5 activator 1 (Homo sapiens) (UniProt Q00535+Q15078); test: Inhibition of Cyclin-dependent kinase 5 (CDK5) at 10 uM; type: protein-complex assay
Sequence of Cyclin-dependent kinase 5/CDK5 activator 1 (Homo sapiens) (Q00535 whole entry): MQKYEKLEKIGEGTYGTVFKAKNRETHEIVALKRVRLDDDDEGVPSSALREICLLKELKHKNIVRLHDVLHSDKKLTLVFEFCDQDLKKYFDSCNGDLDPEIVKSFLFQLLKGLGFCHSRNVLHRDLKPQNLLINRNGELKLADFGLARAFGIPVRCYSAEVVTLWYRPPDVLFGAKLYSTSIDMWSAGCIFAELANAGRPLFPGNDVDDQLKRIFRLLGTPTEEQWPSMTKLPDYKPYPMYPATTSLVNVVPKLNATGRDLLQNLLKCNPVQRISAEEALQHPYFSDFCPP
Sequence of Cyclin-dependent kinase 5/CDK5 activator 1 (Homo sapiens) (Q15078 99-307 partner limits assumed): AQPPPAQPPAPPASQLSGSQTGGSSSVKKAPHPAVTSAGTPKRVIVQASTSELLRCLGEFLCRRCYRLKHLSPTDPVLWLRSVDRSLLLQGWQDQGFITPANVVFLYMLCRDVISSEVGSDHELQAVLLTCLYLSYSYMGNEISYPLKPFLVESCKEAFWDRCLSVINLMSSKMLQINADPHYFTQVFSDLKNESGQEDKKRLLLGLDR
In short: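 Recombinant GST-tagged mammalian CDK5 and p25 mixed in equal amounts and purified. Assayed in the same homogenization buffer as CDK1/cyclin B (Mops pH 7.2, Mg2+, EGTA, DTT, phosphatase inhibitors) at 30 °C with 15 μM final ATP for 10 min. Phosphate incorporation measured with blanks subtracted. Percent inhibition at 10 μM test concentration, mean of two determinations.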

[5] = biological target: Cyclin-dependent kinase 1/cyclin B (Homo sapiens, UniProt P06493+P14635+Q8WWL7+O95067); test: Inhibition of Cyclin-dependent kinase 1-cyclin B from M phase starfish (Marthasterias glacialis) oocytes (inactive); type: cell-based, Asteroidea; details: oocyte
Sequence of Cyclin-dependent kinase 1/cyclin B (Homo sapiens, UniProt P06493+P14635+Q8WWL7+O95067) (P06493 whole entry): as the sequence (P06493 whole entry) above
Sequence of Cyclin-dependent kinase 1/cyclin B (Homo sapiens, UniProt P06493+P14635+Q8WWL7+O95067) (P14635 whole entry): as the sequence (P14635 whole entry) above
Sequence of Cyclin-dependent kinase 1/cyclin B (Homo sapiens, UniProt P06493+P14635+Q8WWL7+O95067) (Q8WWL7 whole entry): as the sequence (Q8WWL7 whole entry) above
Sequence of Cyclin-dependent kinase 1/cyclin B (Homo sapiens, UniProt P06493+P14635+Q8WWL7+O95067) (O95067 whole entry): as the sequence (O95067 whole entry) above

| Compound | Inhibitory activity ratio [1] | Inhibitory activity ratio [2] | IC50 [3] | inhibition [4] | IC50 [5] | GI50 (IGROV-1) | GI50 (Tumor Cell line) |
| --- | --- | --- | --- | --- | --- | --- | --- |
| CC(=O)c1cnc2oc3ccc(O)cc3c2c1-c1ccccc1 | 6.74 | 1.26 | 4.2 µM | 15% |  | 5.01 µM | 31.6 µM |
| CC(=O)c1cnc2oc3ccc(O)cc3c2c1C |  |  |  | 10% | Not Active | > 100 µM | > 100 µM |
| CCOC(=O)c1cnc2oc3ccc(OC(C)=O)cc3c2c1-c1ccccc1 |  |  |  |  |  | > 100 µM |  |

Continued, in another order:

| Inhibitory activity ratio [1] | Inhibitory activity ratio [2] | IC50 [3] | inhibition [4] | IC50 [5] | Compound | GI50 (IGROV-1) | GI50 (Tumor Cell line) |
| --- | --- | --- | --- | --- | --- | --- | --- |
| 9.14 | 9.5 | 28.8 µM | 6% |  | CCOC(=O)c1cnc2oc3ccc(O)cc3c2c1-c1ccccc1 | 2.51 µM | 31.6 µM |
| 4.77 | 1.18 |  | 3% | Not Active | CCOC(=O)c1cnc2oc3ccc(O)cc3c2c1C | 79.4 µM | 79.4 µM |
